# Columns and labels:
# Assay type in all cases: functional
# [1] = tested on: ACHN; test: Growth inhibition of human ACHN cells assessed as cell growth at 10 uM incubated for 48 hrs by sulforhodamine B assay relative to control; conditions: read-out: Activity
# Procedure, shortened: (§1)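 Run in the standard NCI 60-cell-line screen. Cells were exposed to drug for two days, and the read-out was sulforhodamine B staining. Compound was tested at a single final concentration of 10 µM in every line, and results are reported as growth percent.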
# [2] = tested on: NCI-H460; test: Growth inhibition of human NCI-H460 cells assessed as cell growth at 10 uM incubated for 48 hrs by sulforhodamine B assay relative to control; conditions: NCI-H460, 48 h, read-out: Activity; procedure, shortened: as §1
# [3] = Growth inhibition of human BT549 cells assessed as cell growth at 10 uM incubated for 48 hrs by sulforhodamine B assay relative to control; conditions: BT-549, 48 h, read-out: Activity; procedure, shortened: as §1
# [4] = Growth inhibition of human SNB75 cells assessed as cell growth at 10 uM incubated for 48 hrs by sulforhodamine B assay relative to control; conditions: SNB-75, 48 h, read-out: Activity; procedure, shortened: as §1
# [5] = tested on: U-251; test: Growth inhibition of human U251 cells assessed as cell growth at 10 uM incubated for 48 hrs by sulforhodamine B assay relative to control; conditions: U-251, 48 h, read-out: Activity
# Procedure, shortened: (§2)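 NCI 60-cell line standard protocol, one-dose screen: single final concentration 10 µM, 2-day drug exposure, sulforhodamine B (SRB) endpoint; read-out is growth percent relative to untreated control.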
# [6] = tested on: NCI-H23; test: Growth inhibition of human NCI-H23 cells assessed as cell growth at 10 uM incubated for 48 hrs by sulforhodamine B assay relative to control; conditions: NCI-H23, 48 h, read-out: Activity; procedure, shortened: as §1
# [7] = Growth inhibition of human UACC62 cells assessed as cell growth at 10 uM incubated for 48 hrs by sulforhodamine B assay relative to control; conditions: UACC-62, 48 h, read-out: Activity; procedure, shortened: as §2
# [8] = Growth inhibition of human SW620 cells assessed as cell growth at 10 uM incubated for 48 hrs by sulforhodamine B assay relative to control; conditions: SW-620, 48 h, read-out: Activity; procedure, shortened: as §1
# [9] = tested on: A549; test: Growth inhibition of human A549/ATCC cells assessed as cell growth at 10 uM incubated for 48 hrs by sulforhodamine B assay relative to control; conditions: A549, 48 h, read-out: Activity; procedure, shortened: as §1
# [10] = tested on: Malme-3M; test: Growth inhibition of human MALME-3M cells assessed as cell growth at 10 uM incubated for 48 hrs by sulforhodamine B assay relative to control; conditions: read-out: Activity; procedure, shortened: as §1
# [11] = tested on: MDA-MB-231; test: Growth inhibition of human MDA-MB-231 cells assessed as cell growth at 10 uM incubated for 48 hrs by sulforhodamine B assay relative to control; conditions: MDA-MB-231, 48 h, read-out: Activity; procedure, shortened: as §1
# [12] = tested on: 786-0; test: Growth inhibition of human 786-0 cells assessed as cell growth at 10 uM incubated for 48 hrs by sulforhodamine B assay relative to control; conditions: 786-0, 48 h, read-out: Activity; procedure, shortened: as §1
# [13] = tested on: KM12; test: Growth inhibition of human KM12 cells incubated for 48 hrs by sulforhodamine B assay; conditions: KM12, 48 h
# Procedure, shortened: (§3)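 NCI 60-cell-line panel, standard protocol. Cells exposed to compound for two days, growth read by sulforhodamine B staining. Tested at five 10-fold dilutions, top concentration 100 µM, to give dose-response curves.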
# [14] = tested on: SR; test: Growth inhibition of human SR cells incubated for 48 hrs by sulforhodamine B assay
# Procedure, shortened: (§4)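 Tested in the standard NCI 60-cell-line protocol with two-day drug exposure and a sulforhodamine B endpoint. Compounds were first screened at a single final concentration of 10 µM, reported as growth percent. They were then run as five 10-fold dilutions starting from a high concentration of 100 µM to give dose-response curves.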
# [15] = Growth inhibition of human OVCAR5 cells incubated for 48 hrs by sulforhodamine B assay; conditions: OVCAR-5, 48 h; procedure, shortened: as §3
# [16] = tested on: NCI/ADR-RES; test: Growth inhibition of human NCI/ADR-RES cells incubated for 48 hrs by sulforhodamine B assay; procedure, shortened: as §3
# [17] = Growth inhibition of human HCT15 cells incubated for 48 hrs by sulforhodamine B assay; conditions: HCT-15, 48 h; procedure, shortened: as §3
# [18] = tested on: M14; test: Growth inhibition of human M14 cells incubated for 48 hrs by sulforhodamine B assay; conditions: M14, 48 h; procedure, shortened: as §3
# [19] = tested on: CCRF-CEM; test: Growth inhibition of human CCRF-CEM cells incubated for 48 hrs by sulforhodamine B assay; procedure, shortened: as §3
# [20] = tested on: MCF7; test: Growth inhibition of human MCF7 cells incubated for 48 hrs by sulforhodamine B assay; conditions: MCF7, 48 h; procedure, shortened: as §3
# [21] = tested on: A498; test: Growth inhibition of human A498 cells incubated for 48 hrs by sulforhodamine B assay; conditions: A498, 48 h
# [22] = Growth inhibition of human RPMI8226 cells incubated for 48 hrs by sulforhodamine B assay; conditions: RPMI-8226, 48 h; procedure, shortened: as §3
# [23] = tested on: MDA-MB-231; test: Growth inhibition of human MDA-MB-231 cells incubated for 48 hrs by sulforhodamine B assay; conditions: MDA-MB-231, 48 h; procedure, shortened: as §3
# [24] = tested on: NCI-H23; test: Growth inhibition of human NCI-H23 cells incubated for 48 hrs by sulforhodamine B assay; conditions: NCI-H23, 48 h; procedure, shortened: as §3
# [25] = tested on: U-251; test: Growth inhibition of human U251 cells incubated for 48 hrs by sulforhodamine B assay; conditions: U-251, 48 h; procedure, shortened: as §4
# [26] = Growth inhibition of human IGROV1 cells incubated for 48 hrs by sulforhodamine B assay; conditions: IGROV-1, 48 h; procedure, shortened: as §3
# [27] = tested on: NCI-H522; test: Growth inhibition of human NCI-H522 cells incubated for 48 hrs by sulforhodamine B assay; conditions: NCI-H522, 48 h; procedure, shortened: as §3
# [28] = tested on: A549; test: Growth inhibition of human A549/ATCC cells incubated for 48 hrs by sulforhodamine B assay; conditions: A549, 48 h; procedure, shortened: as §3
# [29] = read-out: pLC50 (the source's name) (converted)
smiles,measurement,setting,value
CC(C)[C@@]12C[C@@H](NC(=O)CF)[C@@](C)(O1)[C@@H]1CC[C@@H](C)[C@H]1[C@@H]2OC(=O)/C=C/c1ccccc1,growth at 10 µM,[1],105%
same,growth at 10 µM,[2],104%
same,growth at 10 µM,[3],111%
same,growth at 10 µM,[4],87.9%
same,growth at 10 µM,[5],106%
same,growth at 10 µM,[6],102%
same,growth at 10 µM,[7],99.6%
same,growth at 10 µM,[8],101%
same,growth at 10 µM,[9],94.4%
same,growth at 10 µM,[10],106%
same,growth at 10 µM,[11],102%
same,growth at 10 µM,[12],97.3%
CC(C)[C@@]12C[C@@H](NC(=O)CO)[C@@](C)(O1)[C@@H]1CC[C@@H](C)[C@H]1[C@@H]2OC(=O)/C=C/C1CCCCC1,growth at 10 µM,[1],99.9%
same,growth at 10 µM,[2],103%
same,growth at 10 µM,[3],109%
same,GI50,[13],> 44.7 µM
same,LC50,[13],> 44.7 µM
same,TGI,[13]; read-out: pTGI (converted),> 44.7 µM
same,growth at 10 µM,[4],86.1%
same,GI50,[14],> 44.7 µM
same,LC50,[14],> 44.7 µM
same,TGI,[14]; read-out: pTGI (converted),> 44.7 µM
same,GI50,[15],> 44.7 µM
same,LC50,[15],> 44.7 µM
same,TGI,[15]; read-out: pTGI (converted),> 44.7 µM
same,GI50,[16],40.7 µM
same,LC50,[16],> 44.7 µM
same,TGI,[16]; read-out: pTGI (converted),> 44.7 µM
same,GI50,[17],> 44.7 µM
same,LC50,[17],> 44.7 µM
same,TGI,[17]; read-out: pTGI (converted),> 44.7 µM
same,growth at 10 µM,[5],98.1%
same,GI50,[18],> 44.7 µM
same,LC50,[18],> 44.7 µM
same,TGI,[18]; read-out: pTGI (converted),> 44.7 µM
same,GI50,[19],> 44.7 µM
same,CC50,[19]; [29],> 44.7 µM
same,TGI,[19]; read-out: pTGI (converted),> 44.7 µM
same,growth at 10 µM,[6],99.4%
same,GI50,[20],> 44.7 µM
same,CC50,[20]; [29],> 44.7 µM
same,TGI,[20]; read-out: pTGI (converted),> 44.7 µM
same,growth at 10 µM,[7],101%
same,LC50,[21],> 44.7 µM
same,GI50,[21]; read-out: GI50,5.62 µM
same,GI50,[21]; read-out: pGI50 (converted),5.62 µM
same,TGI,[21]; read-out: pTGI (converted),21.4 µM
same,GI50,[22],> 44.7 µM
same,CC50,[22]; [29],> 44.7 µM
same,TGI,[22]; read-out: pTGI (converted),> 44.7 µM
same,growth at 10 µM,[8],102%
same,GI50,[23],> 44.7 µM
same,CC50,[23]; [29],> 44.7 µM
same,TGI,[23]; read-out: pTGI (converted),> 44.7 µM
same,GI50,[24],> 44.7 µM
same,LC50,[24],> 44.7 µM
same,TGI,[24]; read-out: pTGI (converted),> 44.7 µM
same,growth at 10 µM,[9],92%
same,GI50,[25],> 44.7 µM
same,LC50 (concentration giving 50% net cell kill),[25],> 44.7 µM
same,TGI,[25]; read-out: pTGI (converted),> 44.7 µM
same,growth at 10 µM,[10],109%
same,growth at 10 µM,[11],107%
same,GI50,[26],> 44.7 µM
same,CC50,[26]; [29],> 44.7 µM
same,TGI,[26]; read-out: pTGI (converted),> 44.7 µM
same,GI50,[27],> 44.7 µM
same,LC50,[27],> 44.7 µM
same,TGI,[27]; read-out: pTGI (converted),> 44.7 µM
same,growth at 10 µM,[12],100%
same,GI50,[28],> 44.7 µM
same,LC50,[28],> 44.7 µM
same,TGI,[28]; read-out: pTGI (converted),> 44.7 µM
